The values that follow come from the RNAGym collection of RNA variant scans (doi:10.1038/nmeth.2970).

To fix the notation:
B1: GFP aptamer (parent)
chain: GCUUCUGGACUGCGAUGGGAGCACGAAACGUCGUGGCGCAAUUGGGUGGGGAAAGUCCUUAAAAGAGGGCCACCACAGAAGC

In this data set the parent is B1. Description: HiTS-RAP. The conditions noted are these: with EGFP. The method in brief: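 Aptamer DNA templates carrying a T7 promoter and ter site were sequenced on an Illumina GAIIx flowcell, then transcribed in situ by T7 RNA polymerase and halted by GST-Tus (30 minutes, 37°C). Clusters were imaged after 30-minute room-temperature equilibration with EGFP-mOrange at 0.04 nM to 625 nM in fivefold steps. Intensities were decay-corrected, normalised to sequencing intensity and averaged per sequence. Kd came from weighted Hill fits per lane, geometrically averaged over three lanes, with non-rising sequences set to 125 nM.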
As usually defined, the Kd is the concentration at which binding is half-saturated. On to G8A G14A, for which the Kd came out at 20.2 nM.
The figure for G18C is not below 125 nM; for G18A it is not below 125 nM.
Regarding G18U, the Kd was not below 125 nM.
To C24U G68A belongs 54.1 nM.
To C13U A40G belongs 3 nM; to A27G A28G, 4.44 nM; to A15G A28G, 3.9 nM.
To A23G U31C belongs 3.06 nM; to U4C, 7.99 nM.
Take U4A: the Kd turned out to be 4.17 nM.
The figure for U4G is 4.6 nM.
The figure for A15U is 10.3 nM.
The figure for A15G is 4.76 nM; for A15C it is 66.2 nM.
With A20G U60A, the Kd worked out at 7.33 nM.
G25A C32U: the Kd amounted to 13.6 nM.
In the case of A27G C37U, the Kd was 3.28 nM.
The figure for C10U U34C is 4.37 nM; for A20G A79G it is 37.9 nM; for U16G it is 2.69 nM.
To U16C belongs 6.81 nM; to U16A, 5.38 nM; to A23G A26G, 35.8 nM.
The figure for A15G A27G is 5.3 nM; for C22U A41G it is 21.2 nM.
As for C13U U42C, the Kd came out at 3.54 nM.
Take A23G A27G: the Kd came out at 5.79 nM.
For G7A, the Kd amounted to 43.8 nM.
G7C: the Kd came to 88.1 nM.
Regarding G7U, the Kd was determined as 23.4 nM.
Regarding C10U G33A, the Kd was 29.6 nM.
For the variant C10U A28G, the Kd was 4.55 nM.
The figure for C22U G68A is 18 nM; for G14A A28G it is 4.8 nM; for G25A U43C it is 2.24 nM.
The figure for A20G A28G is 15.5 nM; for A26G C70U it is 0.997 nM; for A26G U31C it is 3.77 nM.
The figure for A26G A77G is 3.88 nM; for A26G C32U it is 5.01 nM; for A23G it is 5.87 nM.
Take A23U: the Kd was 11.2 nM.
The figure for A23C is 13.2 nM; for C13A it is 14.6 nM.
As to C13U, the Kd worked out at 4.53 nM.
The figure for C13G is 6.37 nM; for A20G G44A it is 13 nM; for A26G A27G it is 2.12 nM.
C10U A20G: the Kd stood at 3.79 nM.
To C13U A26G belongs 2.37 nM; to C13U A41G, 10 nM; to C13U U43C, 8.72 nM.
To A27G A77G belongs 4.47 nM.
A20G U31C: the Kd turned out to be 35.3 nM.
With A20U, the Kd is not below 125 nM.
The figure for A20G is 8.28 nM; for A20C it is not below 125 nM; for U16C A28G it is 4.74 nM.
To C10U U47C belongs 1.58 nM.
As to A27G A79G, the Kd was 2.94 nM.
Regarding C10U C13U, the Kd came out at 15.1 nM.
Regarding A23G C74U, the Kd was 2.27 nM.
To C13U A28G belongs 3.77 nM; to G12A, 22.4 nM; to G12C, 30.6 nM.
To G12U belongs 18.9 nM; to A15G G25A, 2.42 nM; to A27G C70U, 17 nM.
Consider C24U G33A, for which the Kd is 5.72 nM.
Take A27G C71U: the Kd stood at 17.8 nM.
To A27G C73U belongs 10.5 nM.
Regarding A20G A23G, the Kd stood at 1.51 nM.
In the case of A20G A27G, the Kd came to 4.69 nM.
To G25A A27G belongs 5.68 nM.
For the variant A20G C58U, the Kd is 11.5 nM.
To C13U U34C belongs 36.2 nM; to A26G A41G, 2.97 nM.
The figure for G14A A26G is 7.76 nM; for U11C A40G it is 4.63 nM; for C10U C29U it is 3.83 nM.
On to G25A C58U, for which the Kd was 2.17 nM.
For the variant G25A U31C, the Kd amounted to 3.75 nM.
The figure for U11C A28G is 15.9 nM.
As to C5U, the Kd was 4.3 nM.
Regarding C5A, the Kd was determined as 8.09 nM.
In the case of C5G, the Kd came to 5.26 nM.
The figure for A20G G30A is 30.3 nM; for A9U it is 6.86 nM.
The figure for A9G is 14.8 nM.
The figure for A9C is 8 nM.
As for A26C, the Kd came out at 4.53 nM.
In the case of A26U, the Kd is 4.33 nM.
The figure for A26G is 4.22 nM; for U16C U59C it is 7.5 nM.
For the variant C22U A28G, the Kd worked out at 10.1 nM.
U11C A27G: the Kd stood at 3.8 nM.
The figure for C13U A27G is 7.37 nM.
To C24U C58U belongs 2.39 nM; to G19C, not below 125 nM; to G19U, not below 125 nM.
In the case of G19A, the Kd amounted to 48.3 nM.
Consider U11C C73U, for which the Kd was 44.7 nM.
With A20G G25A, the equilibrium dissociation constant (Kd) was found to be 10.8 nM.
The figure for C10U G14A is 6.22 nM; for G17U it is 5.8 nM.
The figure for G17C is not below 125 nM; for G17A it is not below 125 nM.
For A20G A41G, the Kd worked out at 19.6 nM.
As for A23G U34C, the Kd is 1.23 nM.
The figure for A20G A62G is 13.1 nM.
To C13U C70U belongs 2.02 nM; to C22U U43C, 2.31 nM; to C22U C58U, 12.7 nM.
For the variant G25A A28G, the Kd stood at 5.89 nM.
For the variant A27C, the Kd turned out to be 4.47 nM.
As for A27G, the Kd is 4.28 nM.
Regarding A9G A27G, the Kd was 21 nM.
The figure for C10U C37U is 14.3 nM; for C24U A27G it is 7.09 nM.
As for G25A G33A, the Kd worked out at 11.9 nM.
To G25A C74U belongs 4.63 nM.
On to U11G, for which the Kd was found to be 3.81 nM.
On to U11C, for which the Kd was 24.2 nM.
To U11A belongs 4.13 nM; to A27G A40G, 2.81 nM.
For the variant U11C A77G, the Kd is 9.02 nM.
For the variant C24A, the Kd was found to be 10.6 nM.
For C24U, the Kd turned out to be 4.82 nM.
To C24G belongs 13.2 nM; to G21U, 6 nM.
G21C: the Kd came out at 5.13 nM.
As for G21A, the Kd was not below 125 nM.
In the case of A26G C73U, the Kd is 5.43 nM.
To C10U C73U belongs 5.31 nM; to C13U C74U, 17.4 nM; to C24U A28G, 2.43 nM.
To G14A C32U belongs 15.4 nM; to C10U A77G, 36 nM.
For C24U C37U, the Kd is 6.91 nM.
To A27G C58U belongs 0.55 nM; to C13U C58U, 0.942 nM.
For the variant C24U A41G, the Kd was 11.7 nM.
The figure for C10G is 4.07 nM; for C10U it is 4.3 nM.
The figure for C10A is 3.61 nM.
Turning to A27G C32U, the Kd was determined as 3.03 nM.
As for U3G, the Kd amounted to 5.4 nM.
To U3C belongs 4.42 nM; to U3A, 3.51 nM.
On to A20G G33A, for which the Kd turned out to be 49 nM.
The figure for C22U A27G is 9.49 nM; for C22A it is 13.8 nM.
C22G: the Kd was found to be 29.1 nM.
Turning to C22U, the Kd is 9.58 nM.
The figure for G14C is 25.1 nM.
To G14U belongs 4.92 nM; to G14A, 7.34 nM; to G25A A77G, 3.54 nM.
With U11C U31C, the Kd is 14.2 nM.
To A27G A75G belongs 5.08 nM; to G25A, 5 nM.
On to G25C, for which the Kd amounted to 7 nM.
To G25U belongs 3.87 nM.
The figure for C10U A23G is 5.08 nM.
As to G8A, the Kd came out at 26.7 nM.
Regarding G8U, the Kd was 5.56 nM.
